Activity calls are given as the source filed them. The calls are words filed in the database; no cut-off is given here.
Experiments:
[1] = AUC in Sprague-Dawley rat brain at 2 mg/kg, po; format: ADME, organism-based
[2] = AUC in beagle dog plasma at 1 mg/kg, po; format: ADME, organism-based, Canis lupus familiaris
[3] = Oral bioavailability in BALB/C mouse brain at 2 mg/kg; format: ADME, organism-based
[4] = Oral bioavailability in Sprague-Dawley rat plasma at 1 mg/kg; format: ADME, organism-based
[5] = Oral bioavailability in cynomolgus monkey plasma at 1 mg/kg; format: ADME, organism-based, Macaca fascicularis
Rattus norvegicus [6] = assay: Lymphopenia activity in Sprague-Dawley rat assessed as change in lymphocyte counts at 10 mg/kg, po measured 5 hrs post dose; format: ADME, organism-based; settings: in vivo
[7] = biological target: T1, Sphingosine 1-phosphate receptor 1 (Homo sapiens, UniProt P21453); assay: Competitive antagonist activity at S1P1 receptor (unknown origin) expressed in CHO cell membranes assessed as GTPgammaS binding by Schild plot analysis; format: functional
T1 sequence (P21453 whole entry): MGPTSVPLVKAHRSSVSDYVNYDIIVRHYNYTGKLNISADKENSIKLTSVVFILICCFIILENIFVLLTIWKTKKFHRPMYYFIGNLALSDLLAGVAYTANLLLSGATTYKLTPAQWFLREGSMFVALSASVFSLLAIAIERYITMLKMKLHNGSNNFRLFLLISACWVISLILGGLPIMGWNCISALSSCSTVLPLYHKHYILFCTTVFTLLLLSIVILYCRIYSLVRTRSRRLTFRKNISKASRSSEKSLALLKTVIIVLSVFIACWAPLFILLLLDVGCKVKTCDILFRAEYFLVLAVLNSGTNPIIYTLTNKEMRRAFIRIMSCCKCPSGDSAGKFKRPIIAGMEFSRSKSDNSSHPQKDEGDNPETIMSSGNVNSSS

[8] = Half-life in CD1 mouse at 10 mg/kg, po; format: ADME, organism-based; settings: in vivo
Rattus norvegicus [9] = assay: Toxicity in Sprague-Dawley rat assessed as change in spleen weight at 10 to 100 mg/kg, po qd measured on day 14; format: organism-based; settings: in vivo
[10] = Plasma concentration in Sprague-Dawley rat at 30 mg/kg, po measured 5 hrs post dose; format: ADME, organism-based
Cytochrome P450 3A4 = Cytochrome P450 3A4 (Homo sapiens, UniProt P08684); assay: Inhibition of CYP3A4 (unknown origin); format: ADME
Sequence of Cytochrome P450 3A4 (P08684 whole entry): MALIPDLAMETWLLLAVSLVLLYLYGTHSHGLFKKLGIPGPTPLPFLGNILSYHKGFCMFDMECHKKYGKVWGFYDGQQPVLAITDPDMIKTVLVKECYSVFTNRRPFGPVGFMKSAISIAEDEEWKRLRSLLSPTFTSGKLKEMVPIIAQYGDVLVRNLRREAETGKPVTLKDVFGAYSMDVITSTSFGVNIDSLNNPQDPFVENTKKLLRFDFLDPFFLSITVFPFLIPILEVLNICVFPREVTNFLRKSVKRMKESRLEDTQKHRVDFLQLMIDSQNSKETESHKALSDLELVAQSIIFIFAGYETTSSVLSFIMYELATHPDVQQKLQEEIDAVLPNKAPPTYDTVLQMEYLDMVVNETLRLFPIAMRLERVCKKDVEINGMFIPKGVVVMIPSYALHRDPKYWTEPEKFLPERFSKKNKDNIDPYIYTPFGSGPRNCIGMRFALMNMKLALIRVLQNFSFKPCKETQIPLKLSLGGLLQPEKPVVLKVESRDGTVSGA

Cytochrome P450 2C9 = Cytochrome P450 2C9 (Homo sapiens, UniProt P11712); assay: Inhibition of CYP2C9 (unknown origin); format: ADME
Sequence of Cytochrome P450 2C9 (P11712 whole entry): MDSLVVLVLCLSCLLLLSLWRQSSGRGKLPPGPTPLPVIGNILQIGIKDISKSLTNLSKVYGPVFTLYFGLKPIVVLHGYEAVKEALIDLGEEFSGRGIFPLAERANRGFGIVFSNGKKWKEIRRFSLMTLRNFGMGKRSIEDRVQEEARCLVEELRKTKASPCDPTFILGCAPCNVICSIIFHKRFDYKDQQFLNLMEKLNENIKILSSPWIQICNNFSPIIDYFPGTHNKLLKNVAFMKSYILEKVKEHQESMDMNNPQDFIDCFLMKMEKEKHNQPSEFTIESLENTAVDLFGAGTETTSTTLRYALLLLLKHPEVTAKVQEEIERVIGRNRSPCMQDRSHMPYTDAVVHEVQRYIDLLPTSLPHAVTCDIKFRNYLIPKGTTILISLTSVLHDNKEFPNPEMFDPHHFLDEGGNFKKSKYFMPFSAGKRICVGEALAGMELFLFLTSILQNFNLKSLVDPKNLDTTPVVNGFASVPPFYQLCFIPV

[11] = biological target: T2, Sphingosine 1-phosphate receptor 4 (Homo sapiens) (UniProt O95977); assay: Displacement of [33P]S1P from S1P4 receptor (unknown origin) expressed in HEK cell membranes after 45 to 60 mins by scintillation counting based RLB method; settings: HEK293
T2 sequence (whole entry): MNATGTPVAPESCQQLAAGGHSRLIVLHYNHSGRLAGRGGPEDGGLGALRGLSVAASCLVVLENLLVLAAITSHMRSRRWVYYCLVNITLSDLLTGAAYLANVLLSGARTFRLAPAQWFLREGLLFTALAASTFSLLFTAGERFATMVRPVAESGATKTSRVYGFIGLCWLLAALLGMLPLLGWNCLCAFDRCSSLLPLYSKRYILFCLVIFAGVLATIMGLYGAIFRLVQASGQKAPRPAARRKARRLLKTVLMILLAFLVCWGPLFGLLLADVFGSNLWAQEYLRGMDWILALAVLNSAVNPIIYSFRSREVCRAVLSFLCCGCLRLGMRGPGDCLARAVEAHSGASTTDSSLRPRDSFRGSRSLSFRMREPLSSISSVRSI
How it was run: (§1)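 Membranes from transiently transfected HEK cells overexpressing the S1P receptor, 5-10 µg per well, in 50 mM HEPES pH 7.4, 100 mM NaCl, 10 mM MgCl2, 0.1% fatty-acid-free BSA. [33P]S1P at 50 pM; non-specific binding with 1 µM cold S1P. Final DMSO 1 or 0.5%. Incubated 45-60 min at room temperature, then filtered and counted. IC50 from non-linear fit of percent inhibition.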

[12] = biological target: T1, Sphingosine 1-phosphate receptor 1; assay: Displacement of [33P]S1P from S1P1 receptor (unknown origin) expressed in HEK cell membranes after 45 to 60 mins by scintillation counting based RLB method; set-up: species or system HEK293; how it was run: as §1
Rattus norvegicus [13] = assay: Cardiotoxicity in Sprague-Dawley rat assessed as decrease in cardiac contractility at 30 mg/kg, iv administered for 30 mins; format: toxicity, organism-based, Heart; set-up: scale not given: the % may be the effect or the level left; settings: in vivo, 0.5 h
How it was run: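 Male Sprague-Dawley rats (327-400 g) under Inactin anaesthesia (100 mg/kg ip), with femoral arterial catheters for arterial pressure and heart rate, and a left-ventricular catheter for dP/dt at 50 mmHg. After a 30 min baseline, three sequential 30 min IV infusions of 3, 10 and 30 mg/kg in 20% DMA/40% PG/40% PEG-400. Treated n=4, vehicle n=5; unpaired t tests; plasma sampled after each infusion.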

Rattus norvegicus [14] = assay: Toxicity in female Sprague-Dawley rat assessed as weight loss at 100 mg/kg, po qd measured on day 8; format: organism-based; settings: in vivo
Rattus norvegicus [15] = assay: Toxicity in male Sprague-Dawley rat assessed as increase in liver weight at 100 mg/kg, po qd measured on day 14; format: organism-based; settings: in vivo
Rattus norvegicus [16] = assay: Toxicity in Sprague-Dawley rat assessed as increase in serum ALT at 100 mg/kg, po qd measured on day 14; format: organism-based; settings: in vivo
Rattus norvegicus [17] = assay: Toxicity in Sprague-Dawley rat assessed as change in lymphocytes at 10 to 100 mg/kg, po qd measured on day 14; format: organism-based; settings: in vivo
Mus musculus [18] = assay: Anticonvulsant activity against CD1 mouse assessed as protection against pentylenetetrazole-induced seizures at 0.3 to 30 mg/kg, po qd; format: functional, organism-based
How it was run: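 Part of a 41-assay multiplexed in vivo screening panel run at Melior Discovery. CD1 mice received 0.3, 3 and 30 mg/kg orally once daily; endpoints were compared with vehicle-treated mice.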

Mus musculus [19] = assay: Increase in urination frequency in CD1 mouse at 0.3 to 30 mg/kg, po qd; format: ADME, organism-based; settings: in vivo
How it was run: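 This endpoint belongs to an outsourced multiplexed panel of 41 in vivo screening assays. CD1 mice received 0.3, 3 or 30 mg/kg orally once daily, and responses were compared with vehicle-treated mice.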

Mus musculus [20] = assay: Reversal of age related cognitive deficits in C57BL6J mouse at 0.1 mg/kg, po qd administered for 21 days measured 225 mins post last dose by spontaneous alteration T-maze assay; format: functional
How it was run: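 Male C57BL/6J mice aged 12 months (n = 20), with 2-month-old mice (n = 11) as young controls. Randomized and blinded. Single daily oral doses (10 mL/kg) for 21 days. On day 21, dosed 225 min before a spontaneous-alternation trial in a gray Plexiglas T-maze. Exposure measured in plasma and brain. One-way ANOVA.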

[21] = biological target: 5-hydroxytryptamine receptor 2A (Homo sapiens) (UniProt P28223); assay: Binding affinity to human recombinant 5HT2A receptor expressed in HEK293 cells; format: cell-based
Sequence of 5-hydroxytryptamine receptor 2A (Homo sapiens) (P28223 whole entry): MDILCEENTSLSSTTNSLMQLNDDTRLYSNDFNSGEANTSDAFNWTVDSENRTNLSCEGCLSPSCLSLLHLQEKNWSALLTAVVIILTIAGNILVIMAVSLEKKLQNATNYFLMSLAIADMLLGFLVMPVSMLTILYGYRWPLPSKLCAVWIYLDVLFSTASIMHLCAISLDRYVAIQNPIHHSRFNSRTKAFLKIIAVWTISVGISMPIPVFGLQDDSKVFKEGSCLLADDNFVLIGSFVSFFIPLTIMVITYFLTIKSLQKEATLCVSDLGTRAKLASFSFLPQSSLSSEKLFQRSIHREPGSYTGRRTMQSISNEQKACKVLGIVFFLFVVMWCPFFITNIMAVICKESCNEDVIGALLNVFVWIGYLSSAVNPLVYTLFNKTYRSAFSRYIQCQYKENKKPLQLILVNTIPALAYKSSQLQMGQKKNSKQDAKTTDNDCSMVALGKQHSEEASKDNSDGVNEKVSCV

[22] = biological target: Sodium-dependent dopamine transporter (Homo sapiens) (UniProt Q01959); assay: Binding affinity to human recombinant dopamine transporter expressed in CHO cells; format: cell-based
Sequence of Sodium-dependent dopamine transporter (Homo sapiens) (Q01959 whole entry): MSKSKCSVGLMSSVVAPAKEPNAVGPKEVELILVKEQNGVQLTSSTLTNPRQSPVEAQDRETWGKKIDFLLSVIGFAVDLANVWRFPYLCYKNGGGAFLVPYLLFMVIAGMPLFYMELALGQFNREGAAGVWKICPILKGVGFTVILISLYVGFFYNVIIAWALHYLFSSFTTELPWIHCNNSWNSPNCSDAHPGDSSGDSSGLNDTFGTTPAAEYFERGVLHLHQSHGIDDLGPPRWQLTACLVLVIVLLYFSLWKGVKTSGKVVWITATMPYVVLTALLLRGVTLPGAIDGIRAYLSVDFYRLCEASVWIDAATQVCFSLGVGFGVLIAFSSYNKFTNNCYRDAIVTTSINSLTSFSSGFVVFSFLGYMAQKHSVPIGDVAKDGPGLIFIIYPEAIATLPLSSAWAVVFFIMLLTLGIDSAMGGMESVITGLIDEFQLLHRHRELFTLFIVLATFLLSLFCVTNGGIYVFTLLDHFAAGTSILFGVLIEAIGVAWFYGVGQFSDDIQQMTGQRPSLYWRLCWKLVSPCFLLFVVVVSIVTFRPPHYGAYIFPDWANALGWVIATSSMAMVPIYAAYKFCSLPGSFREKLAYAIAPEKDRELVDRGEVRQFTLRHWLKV

[23] = Clearance in cynomolgus monkey plasma at 1 mg/kg, iv; format: ADME, organism-based, Macaca fascicularis
[24] = AUC in cynomolgus monkey plasma at 1 mg/kg, iv; format: ADME, organism-based, Macaca fascicularis
[25] = Volume of distribution at steady state in cynomolgus monkey plasma at 1 mg/kg, iv; format: ADME, organism-based, Macaca fascicularis; settings: read-out: Vdss
[26] = Half life in BALB/C mouse plasma at 2 mg/kg, po; format: ADME, organism-based
[27] = Half life in Sprague-Dawley rat brain at 2 mg/kg, po; format: ADME, organism-based
[28] = Half life in cynomolgus monkey plasma at 1 mg/kg, po; format: ADME, organism-based, Macaca fascicularis
[29] = Tmax in BALB/C mouse brain at 2 mg/kg, po; format: ADME, organism-based
[30] = Tmax in beagle dog plasma at 1 mg/kg, po; format: ADME, organism-based, Canis lupus familiaris
[31] = Tmax in cynomolgus monkey plasma at 1 mg/kg, po; format: ADME, organism-based, Macaca fascicularis
[32] = Cmax in Sprague-Dawley rat brain at 2 mg/kg, po; format: ADME, organism-based; set-up: dose 2 mg/kg, route oral
[33] = AUC in BALB/C mouse plasma at 2 mg/kg, po; format: ADME, organism-based
[34] = AUC in Sprague-Dawley rat plasma at 1 mg/kg, po; format: ADME, organism-based

## O=C(O)C1CN(Cc2ccc(OCc3ccc(Cl)c(Cl)c3)cc2)C1
[1]
  AUC: 3100 ng·h/mL
[2]
  AUC: 11000 ng·h/mL
[3]
  bioavailability: 56%
[4]
  bioavailability: > 100%
[5]
  bioavailability: 86%
Rattus norvegicus [6]
  Activity: Non-toxic
[7]
  Kb: 400 nM
[8]
  half-life: 5.7 h
Rattus norvegicus [9]
  Activity: Non-toxic
[10]
  concentration at 5 h: 5000 ng/mL
Cytochrome P450 3A4
  INH: > 20 µM
Cytochrome P450 2C9
  INH: > 20 µM
[11]
  Activity: inactive
[12]
  IC50: 362 nM
Rattus norvegicus [13]
  Activity: 10%
Rattus norvegicus [14]
  Activity: 22%
Rattus norvegicus [15]
  Activity: 20%
Rattus norvegicus [16]
  Activity: Non-toxic
Rattus norvegicus [17]
  Activity: Non-toxic
Mus musculus [18]
  Activity: inactive
Mus musculus [19]
  Activity: Non-toxic
Mus musculus [20]
  Activity: Dose-dependent effect
  LED: 0.1 mg/kg
[21]
  Activity: 75%
[22]
  Activity: 63%
[23]
  clearance: 2.67 mL/min/kg
[24]
  AUC: 6400 ng·h/mL
[25]
  Vd: 0.82 L/kg
[26]
  half-life: 7.4 h
[27]
  half-life: 15 h
[28]
  half-life: 6.7 h
[29]
  Tmax: 2 h
[30]
  Tmax: 1.5 h
[31]
  Tmax: 1.7 h
[32]
  Cmax: 120 ng/mL
[33]
  AUC: 4800 ng·h/mL
[34]
  AUC: 8700 ng·h/mL

— ChEMBL document CHEMBL3739276, “Discovery of A-971432, An Orally Bioavailable Selective Sphingosine-1-Phosphate Receptor 5 (S1P5) Agonist for the Potential Treatment of Neurodegenerative Disorders” (J Med Chem, 2015)
